Screening data as filed in PubChem BioAssay.
L major viab – reduces viability of Leishmania major promastigotes | resazurin fluorescence viability | inhibition, % at 10 µM | hit rate 9% among 200,000 | AID 1063; in the data active = inhibition above about 50%;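 note: promastigotes grown with compound for 44 hours at 28 °C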
MT stabilizer – microtubule stabilization, imaging screen; hit rate 0.83% among 200,000; AID 2205; % tubulin-high responders, % at 10 µM; HeLa tubulin immunostaining HCS, 24 h; share of cells brighter than vehicle mean+2SD;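 active = plate Z-score above 3 for both tubulin-high and condensed-nucleus cell shares, with cell loss under 80%, at 10 µM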;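 note: anti alpha tubulin signal scored within the nucleus-defined area of each cell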
bCat nuc transl – beta-catenin nuclear translocation modulation | HeLa beta-catenin nuclear translocation, immunofluorescence imaging | nuclear translocation activity, % at 5 µM | hit rate 0.3% among 190,000;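 active = nuclear translocation activity above 50% at 5 µM, with a well cell count of 50 or more; inconclusive = wells under 50 cells across six images, flagged as toxic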;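 note: per-cell ratio of nuclear to cytoplasmic median beta-catenin stain intensity; plate controls were DMSO negative control for no effect and GSK-3 inhibitor IX positive control for full effect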
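assay system = human HeLa cells, endogenous beta-catenin | times = compound treatment 24 h, 37°C, 5% CO2 | detection = Anti-beta-catenin immunofluorescence on PFA-fixed, Triton-permeabilized cells, DAPI nuclei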
HSV augment – increases HSV replication in cells. maximum fold increase. HSV replication augmentation in cells, fold increase. hit rate 0.005% among 220,000; in the data active = maximum fold increase above about 1.5; inconclusive = no clear call, values can overlap the other calls; tested in PC3 cells
Dynein cargo inh – dynein cargo transport inhibition | 3617.4 mouse cells, GR-EGFP nuclear translocation imaging; test concentration mostly 20 µM; stimulated with dexamethasone, 1 µM; hits give low values | z-score, hits read low | hit rate 0.47% among 220,000 | AID 1381;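 active = plate z-score of nuclear minus cytoplasmic receptor signal below a set negative limit, without overly bright fluorescence or cell loss, cut at about -3.5 in these data, passing the limit was not always enough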;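 note: z-score of nuclear minus cytoplasmic ring GR-EGFP intensity difference per well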
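Buffer or medium: tet-free, stripped-serum medium; Also added: dexamethasone, 1.0 µM final; Technique: high-content fluorescence imaging after fixation; Times: 48 h induction, 1 h compound, 30 min dex at 37 °C; Read-out: per-cell GR-EGFP intensity, nucleus versus surrounding cytoplasmic ring, well-averaged.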
An asterisk follows results filed as active; i = inactive; ? = inconclusive; . = no result given. The list is not random: actives were taken first. Their share in the collection is about 8.9%.

SMILES	L major viab	MT stabilizer	bCat nuc transl	HSV augment	Dynein cargo inh
CCOCCCNC(=S)N1CCC(NC(=O)C23CC4CC(CC(C4)C2)C3)CC1	63.2*	4.1	-1.3	i	-0.477
CCCCCCCCN1[C@@H](CC(=O)OC)c2cc(F)ccc2S1(=O)=O	.	.	.	i	.
CCN(CC)S(=O)(=O)c1cccc(C(=O)N/N=C/c2ccc([N+](=O)[O-])o2)c1	99.8*	3.2	-0.4	i	-1.52
O=C(CSCc1ccccc1)N1CCN(Cc2ccc3c(c2)OCO3)CC1	98.5*	3.4	-1.4	i	0.342
CCc1nnc(NC(=O)CCC(=O)N2CCN(C3c4ccccc4-c4ccccc43)CC2)s1	51.4*	3.2	-1.7	i	-0.638
CCCOC(=O)c1ccc(NC(=O)C(=O)NCC2CCCO2)cc1 (centres undefined)	55.5*	1.4	-1.5	i	0.485
CCOC(=O)/C(C#N)=C/c1c(Oc2cccc(C)c2)nc2c(C)cccn2c1=O	0.9	3.3	-1.9	i	-0.794
COc1ccc(OC)c(/C=N\NC(=O)c2ccc(=O)n(C)c2)c1	-3.2	3.8	0.2	i	-0.262
N#C/C(=N\Nc1ccc(F)cc1)C(=N)N1CCCCC1	77.6*	1.3	0.0	i	0.008
O=C(NCCc1c[nH]c2ccccc12)C(=O)NCC(c1cccnc1)N1CCN(c2ccccc2)CC1 (centres undefined)	99.5*	4.0	5.0	i	0.693
O=C(NCCCn1ccnc1)Nc1ccc(Cl)c(Cl)c1	95.5*	3.4	1.9	i	0.281
CC(=O)c1ccc(NC(=S)N2c3ccccc3CC2C)cc1 (centres undefined)	6.3	2.7	0.9	i	1.42
Cc1ccc(N2CCN(CC(O)COc3cccc(C)c3)CC2)cc1 (centres undefined)	.	.	-0.8	i	-0.122
O=C(CSc1nc2c(sc3ccccc32)c(=O)n1CCCN1CCCC1)NCc1ccccc1	99.0*	2.5	-4.2	i	-0.148
Cc1cccc(-n2nc([N+](=O)[O-])c(=NCc3cccnc3)n2O)c1	82.0*	3.6	0.2	i	-1.04
Nc1ccc(N2CCN(c3ccc(F)cc3)CC2)cc1	77.8*	4.3	-1.8	i	0.563
CC(C)COc1ccc(CSCCNC(=S)Nc2ccccc2)cc1	71.8*	11.9	1.3	i	0.244
O=C(Nc1nc(-c2ccccn2)cs1)c1ccc([N+](=O)[O-])o1	.	.	9.9	i	1.2
O=C1CCCc2c1[nH]c1ccc(CN3CCCCC3)cc21	59.3*	2.2	1.6	i	1.23
CCc1ccc(/C=N/NC(=O)c2c[nH]c3ccccc23)s1	10.1	2.3	-2.6	i	0.289
N#CCC(=O)NNC(=S)NC(=O)C(c1ccccc1)c1ccccc1	1.3	4.8	0.1	i	0.348
COc1cc(C(=O)O)ccc1OC(C)=O	-4.7	1.7	-3.7	i	-0.714
CC(=O)Nc1ccc(NC(=O)COc2ccc(Br)cc2C)cc1	61.9*	3.4	-3.3	i	-0.61
C=C(C)C(=O)Nc1cccnc1Oc1ccc(F)cc1F	.	.	0.2	i	-0.571
C=CCn1c(C)cc(C(=O)COC(=O)[C@@H](NC(=O)c2ccccc2Cl)C(C)C)c1C	-1.4	3.0	0.4	.	-0.764
SMILES	L major viab	MT stabilizer	bCat nuc transl	HSV augment	Dynein cargo inh
COc1ccc(NC(=O)NCCN2CCc3ccccc3C2)cc1	14.1	4.6	0.5	i	-0.85
COC(=O)CCSc1cc([N+](=O)[O-])cc2c1c(C1OCCO1)nn2-c1ccccc1	-1.9	4.1	-2.6	i	-0.648
CN(C)CCN=Cc1c(O)n(Cc2ccccc2)c(=O)c2ccccc12	18.5	3.0	-1.0	i	-0.691
O=C(OC(C(=O)NC1CCCCC1)c1ccccc1)c1ccco1 (centres undefined)	-0.1	3.0	.	i	-0.737
CC(=O)c1c(C)[nH]c(C(=O)Nc2cccc(S(=O)(=O)N3CCOCC3)c2)c1C	-5.4	1.6	-1.5	i	-0.381
CCOc1cc(CNCCCN2CCOCC2)ccc1OCC(=O)Nc1cccc2ccccc12	100.5*	3.1	-0.2	i	0.0265
CCc1ccccc1NC(=O)c1ccc([N+](=O)[O-])s1	99.9*	3.1	-0.3	i	0.926
CCCCS/C(=C(/C#N)C(N)=O)c1cc2c([nH]1)CCCC2	50.7*	11.9*	4.2	i	-1.51
Cc1cccc(NC(=S)N2CCC(N(C)CC3CCCO3)CC2)c1C (centres undefined)	82.3*	2.2	.	i	0.365
COc1ccc(C2=NOC(C(=O)NCc3ccc(F)cc3)C2)cc1OC (centres undefined)	-3.0	13.9*	56.2*	.	0.377
CCc1cccc(NC(=O)c2ccc(CNc3c(N4CCCC4)c(=O)c3=O)cc2)c1	.	.	-0.2	i	0.0151
COc1ccc(C2C(C(C)=O)=C(O)C(=O)N2c2cccnc2)cc1OC (centres undefined)	-6.7	1.0	.	i	-0.496
O=S(=O)(c1ccccc1)c1nc(Nc2ccccc2N2CCOCC2)sc1Cl	55.9*	4.3	-4.0	i	-0.705
CN1CCN(c2ccc(C(=O)c3cn(-c4ccc(F)c(Cl)c4)nn3)cc2)CC1	50.0*	7.1	-0.1	i	-0.0887
O=C(NCCCN1CCOCC1)c1cccc(S(=O)(=O)N2CCc3ccccc3C2)c1	-1.6	63.0*	-2.0	i	-0.46
CSc1ccccc1NC(=O)Cn1ccsc1=N	-8.4	1.6	-1.3	i	-1.53
CCOC(=O)N1CCN(C(=O)c2cc(-c3ccc(F)cc3)[nH]c2C)CC1	5.5	4.4	0.5	i	-0.355
CCOc1ccccc1OCC(=O)NC1CCCCC1	5.9	1.7	-1.4	i	-0.747
COc1cccc(NC(=O)c2oc3ccc(S(=O)(=O)N4CCOCC4)cc3c2C)c1	29.6	2.8	-1.0	i	-0.825
Cc1cc(OCCN2CCCCCC2)ccc1[N+](=O)[O-]	91.5*	6.9	-1.7	i	-0.288
COc1ccc(S(=O)(=O)N2CCN(C(=O)[C@@H]3CCC(=O)N3C3OC(=O)c4ccccc43)CC2)cc1 (some centres undefined)	0.4	3.3	-3.7	i	-0.879
O=C(N/N=C/c1cccs1)c1cc(C2CC2)nc2ccccc12	19.7	16.5*	61.4*	i	1.25
Cc1ccc2cc(C(c3nnnn3C3CCCC3)N(Cc3cccnc3)Cc3ccco3)c(=O)[nH]c2c1 (centres undefined)	24.6	4.6	.	i	0.404
COc1ccc(CCn2c(SCCN3CCCCC3)nc3ccccc3c2=O)cc1OC	99.9*	1.4	-3.8	i	2.29
CCOc1ccccc1OCCOCCN1CC(C)OC(C)C1 (centres undefined)	63.2*	2.5	-0.5	i	-0.285
Cc1ccc(Cn2c(SC3CCOC3=O)nc3ccccc3c2=O)cc1 (centres undefined)	1.0	2.6	1.3	i	0.194
COc1ccc(-c2[nH]ncc2C2N=C(N)Nc3nc4ccccc4n32)cc1 (centres undefined)	2.5	2.6	-2.5	i	1.13
CCCOC(=O)c1ccc(Oc2cn[nH]c2-c2ccc(OC)cc2O)cc1	84.6*	3.9	-5.5	.	-0.3
COc1ccc(/C=N/Nc2nc(Nc3ccccc3)nc(N3CCCC3)n2)cc1[N+](=O)[O-]	-1.9	7.3	1.0	i	-0.0952
